Screens deposited in PubChem by several laboratories.
Shown are actives, neighbours in structure and some others; about 4.7% of the full set was active somewhere.
MPTP block: mitochondrial permeability transition pore inhibitors, primary screen, biochemical, isolated mouse mitochondria, absorbance | Ca2+ swelling absorbance, 30 min | hit rate 1.4% among 360,000 | inhibition, % at 10 µM | AID 602449, 2012;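 active means inhibition of 50% or more, scaled per plate between neutral and stimulator controls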;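 further: 0% = DMSO wells given calcium and 100% = 1 mM EGTA wells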
ADAM17 inh: ADAM17 inhibitors, primary screen, biochemical, QFRET. Disintegrin and metalloproteinase domain-containing protein 17 (Homo sapiens), P78536. recombinant ADAM17, EDANS/DABCYL FRET peptide cleavage. inhibition, % at 6.95 µM. hit rate 0.83% among 370,000;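 active means inhibition above the mean of compounds lying between control limits plus 3 SD, set per campaign, cut at about 8.5% in these data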;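 further: 0% = DMSO-only wells as the low control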
Target sequence (P78536 215-824 limits assumed): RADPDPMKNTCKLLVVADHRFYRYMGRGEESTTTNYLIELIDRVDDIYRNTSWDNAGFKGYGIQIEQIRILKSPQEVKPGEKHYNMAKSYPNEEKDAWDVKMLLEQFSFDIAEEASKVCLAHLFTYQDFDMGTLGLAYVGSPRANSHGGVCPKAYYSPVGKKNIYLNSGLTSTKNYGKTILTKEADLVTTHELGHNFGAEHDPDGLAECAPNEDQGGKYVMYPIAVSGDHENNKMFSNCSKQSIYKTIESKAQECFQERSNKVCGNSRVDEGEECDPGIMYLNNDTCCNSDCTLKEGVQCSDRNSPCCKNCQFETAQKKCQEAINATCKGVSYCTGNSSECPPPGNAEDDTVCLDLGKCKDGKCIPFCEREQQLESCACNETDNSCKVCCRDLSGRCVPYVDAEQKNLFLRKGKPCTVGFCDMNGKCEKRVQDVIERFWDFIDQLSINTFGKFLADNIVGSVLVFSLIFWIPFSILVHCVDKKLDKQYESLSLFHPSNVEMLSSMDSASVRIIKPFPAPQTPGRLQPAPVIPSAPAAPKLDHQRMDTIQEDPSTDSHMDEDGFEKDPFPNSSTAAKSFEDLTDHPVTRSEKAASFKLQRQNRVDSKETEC
SKN-1 block: suppressors of acrylamide-induced Pgst-4::GFP reporter in worms, primary screen, SKN-1 inhibitor project, whole organism, uHTS, GFP/RFP fluorescence ratio, strain VP596 | C. elegans VP596 Pgst-4::GFP/RFP ratio, 24 h | inhibition, % at 21.8 µM | hit rate 0.49% among 360,000;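 active means interference check ratio from 0.5 to 1.5 plus GFP to RFP signal ratio inhibition reaching or exceeding a fixed threshold, cut at about 30% in these data, passing the limit was not always enough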
ADAM10 inh: human ADAM10 inhibitors, primary screen, biochemical, QFRET, HTS; AID 720582, 2013; Disintegrin and metalloproteinase domain-containing protein 10 (Homo sapiens), O14672; recombinant ADAM10, EDANS/DABCYL FRET peptide cleavage, 3 h; inhibition, % at 7 µM; hit rate 0.62% among 370,000;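 active means inhibition above a per-campaign cutoff equal to the mean of compounds falling between control-based bounds plus 3 SD, cut at about 20% in these data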;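 further: 0% = DMSO wells while the 100% control is not disclosed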
GRIN3A LBD mod: binders of NR3A ligand-binding domain, primary screen, biophysical, differential scanning fluorimetry, uHTS | Glutamate receptor ionotropic, NMDA 3A (GRIN3A) ligand-binding domain | NR3A LBD differential scanning fluorimetry, Tm shift; 0% = protein alone, 100% = glycine-bound protein | Tm shift relative to glycine control, % at 25 µM | hit rate 2.5% among 340,000 | AID 1259313, 2017;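 active means melting temperature shift of at least 10% of the positive control shift, at one fixed dose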
MT1-MMP act inh: blockers of MT1-MMP proenzyme processing, primary screen, HT1080 RFP-PRO-GFP cells, GFP/RFP fluorescence. GFP/RFP ratio change, % at 20 µM. hit rate 0.061% among 360,000. Matrix metalloproteinase-14 (Homo sapiens), P50281. GFP/RFP ratio fluorescence, overnight; percent of plate control window, DMSO zero;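 active means GFP/RFP ratio change of at least 30% with cell ATP level not reduced by more than half and red fluorescence within 50% of control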
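Material: RFP-PRO-GFP reporter HT1080 cells. Dosing: single-point 20 µM compound, 1% DMSO. Controls: DMSO and RFP-L50D-GFP cell wells. Timing: cells overnight before dosing, compound overnight, 37 °C, 5% CO2. Measure: GFP/RFP fluorescence ratio.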
ADAM10 confirm: human ADAM10 inhibitors, confirmation, biochemical, QFRET, triplicate | shares compounds with ADAM10 inh | ADAM10 QFRET peptide cleavage, EDANS fluorescence | inhibition, % at 6.95 µM | hit rate 1% among 2,100 | AID 743208, 2013;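 active means inhibition above about 20% chosen separately for each screening run, limit read from the data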;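 further: 0% = DMSO wells and 100% = marimastat wells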
ADAM17 ctr: ADAM17 inhibitors, counter-screen for ADAM10 exosite inhibitor project, biochemical, QFRET, high throughput. shares compounds with ADAM10 inh. ADAM17 QFRET peptide cleavage, EDANS fluorescence. inhibition, % at 6.95 µM. hit rate 0.5% among 2,100;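 active means mean triplicate inhibition above the solvent-only control wells' mean plus 3 SD, cut at about 12% in these data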;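 further: 0% = DMSO wells and 100% = marimastat wells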
* marks the source's active call; other numbers are inactive results; / = not tested or not shown.

SMILES	MPTP block	ADAM17 inh	SKN-1 block	ADAM10 inh	GRIN3A LBD mod	MT1-MMP act inh	ADAM10 confirm	ADAM17 ctr
CC(=O)N1CCN(C(=O)c2ccc(-c3cccc(C(F)(F)F)c3)o2)CC1	-1.3	-4.8	30.1	-4.7	0.5	1.4	/	/
OC(CN1CCN(c2ccccn2)CC1)Cn1c2ccc(Cl)cc2c2cc(Cl)ccc21 (configuration not stated)	4.9	7.8	-5.2	21.7*	19.2*	-2.2	10.4	4.0
Cn1cccc1Cc1nnc(SCC(=O)Nc2ccccc2)n1-c1ccc(F)cc1	-3.1	-1.3	10.4	78.6*	-5.4	-1.0	2.2	0.3
C=CCNC(=O)c1c(CSc2ccc(Cl)cc2)noc1C(=O)NCc1ccccc1	0.4	7.6	1.3	20.9*	-7.0	4.1	6.0	2.9
COCCOC(=O)c1c(C)oc2ccc(NS(=O)(=O)c3ccccc3)cc12	2.9	2.5	9.1	-6.1	-1.3	4.9	/	/
COc1ccc(-n2c(=S)[nH]c3cc(C(=O)NCc4ccc(F)cc4)ccc3c2=O)c(OC)c1	0.0	6.2	19.8	23.2*	-1.7	3.0	0.7	0.6
Cc1cc(C(=O)N/N=C/c2ccc(-c3ccccc3Cl)o2)n[nH]1	0.4	-70.9	6.0	-177.7	2.1	5.1	/	/
CN(C)c1ccc(N2C(=NC(=O)CCc3ccccc3)SC3CS(=O)(=O)CC32)cc1 (configuration not stated)	1.0	0.9	-0.9	4.7	-1.3	0.5	/	/
CCCN(CCC)S(=O)(=O)c1ccc(C(=O)NCc2n[nH]c(=S)n2-c2ccc(Cl)c(Cl)c2)cc1	2.7	6.2	8.7	24.4*	0.7	-2.9	0.7	0.7
C=CCOc1ccc(/C=C/C(=O)OCC(=O)NNC(=O)c2ccccc2F)cc1	-1.2	-26.0	-2.3	-74.1	-1.0	0.5	/	/
Cc1cccc(NC(=S)NNC(=O)c2cccc([N+](=O)[O-])c2)c1	19.2	2.8	0.9	20.8*	-1.0	0.0	-2.4	0.1
COC(=O)CN1C(=S)N(c2ccc(Cl)cc2)C(=O)C1CC(=O)Nc1ccc(Cl)cc1 (configuration not stated)	-16.0	7.5	18.7	21.8*	20.4*	2.2	3.6	0.5
COC(=O)N/N=C/c1ccc(OS(=O)(=O)c2ccc(C)cc2)c(OC)c1	1.7	1.7	6.9	-7.1	0.2	-4.8	/	/
CCC(=O)OCC(=O)[C@@]1(OC(=O)CC)[C@@H](C)C[C@H]2[C@@H]3CCC4=CC(=O)C=C[C@]4(C)[C@@]3(Cl)[C@@H](O)C[C@@]21C	-0.4	6.4	3.4	21.0*	-10.3	-4.7	1.3	0.3
Cc1ccc(OCC(=O)NC2CCS(=O)(=O)C2)cc1 (configuration not stated)	0.9	0.4	-11.4	0.6	-2.5	9.1	/	/
Cc1ccc(S(=O)(=O)N2C[C@H]3[C@H]4C(=O)N(c5ccccc5)C(=O)[C@H]4CC(=O)[C@H]3[C@@H]2c2ccccc2F)cc1	-2.6	-4.3	5.5	-14.8	/	3.3	/	/
N#Cc1nc(COc2ccccc2F)oc1NCCc1ccccc1	6.7	4.6	6.8	22.4*	-12.6	-4.9	4.8	0.3
CCOc1ccc(NC(=O)C2C(c3ccccc3)C2(Cl)Cl)cc1 (configuration not stated)	5.8	7.9	7.7	20.3*	0.0	5.5	6.6	1.2
O=C(NCCN1C(=O)C2C3C=CC(C3)C2C1=O)c1cc(Cl)cc(Cl)c1 (configuration not stated)	/	1.3	/	2.5	/	/	/	/
O=C(NNc1ccccc1)C(=O)NNS(=O)(=O)c1ccc(CCCl)cc1	0.5	10.6*	0.5	35.0*	-1.8	-2.6	13.3	0.9
CC(C)c1nc(Cl)c(C#N)c2c1CCCC2	-2.2	1.8	-9.8	4.2	-4.8	-13.1	/	/
CCc1c(C(=O)NNC(=S)Nc2ccc(S(=O)(=O)Nc3ncccn3)cc2)csc1C	-2.0	8.0	-11.8	23.0*	-2.0	2.6	1.0	-0.1
CCCNC(=O)C(Cc1cccc(OC)c1)NC(=O)c1ccc(C(C)(C)C)cc1 (configuration not stated)	0.2	0.8	-8.0	82.6*	-4.0	2.2	0.2	0.1
O=[N+]([O-])c1ccccc1C1Nc2cccc3cccc(c23)N1	1.3	0.3	-0.5	3.7	-7.0	12.6	/	/
Cc1cc(Br)c2c(c1)/C(=C/C(=O)c1cccs1)C(=O)N2	-8.1	1.3	0.3	20.1*	1.4	-3.7	1.0	-0.4
SMILES	MPTP block	ADAM17 inh	SKN-1 block	ADAM10 inh	GRIN3A LBD mod	MT1-MMP act inh	ADAM10 confirm	ADAM17 ctr
COc1cc(OC)c2c(-c3cccc(-c4ccc(O)cc4)c3)cc(=O)oc2c1	-0.6	8.6	3.4	18.4	-7.9	-2.2	/	/
CC(CNC(=O)CCc1nnc2ccc(N3CCC4(CC3)OCCO4)nn12)c1ccccc1 (configuration not stated)	0.0	-3.0	13.0	0.7	-2.1	0.1	/	/
O=[N+]([O-])c1cc(CN2CCN(c3ccccc3)CC2)c(O)c2ncccc12	1.6	6.2	8.2	20.4*	-2.5	-2.6	5.8	0.9
COc1ccccc1-c1cc(C(=O)N/N=C/C=C/c2ccccc2[N+](=O)[O-])c2ccccc2n1	0.6	8.1	4.3	20.2*	-0.1	-4.2	7.8	2.2
Cc1ccc(S(=O)(=O)Oc2ccc(/C=N/NC(=O)c3nn(C)cc3[N+](=O)[O-])cc2)cc1	-2.3	1.6	-8.4	18.2	-6.7	-8.1	/	/
Nc1nonc1C(=O)N/N=C/c1cc(Br)ccc1O	/	-2.0	/	1.9	-13.2	/	/	/
CCOC(=O)c1[nH]c(C)c(C(=O)NCc2ccc(OC)cc2)c1C	-1.1	-1.8	5.7	68.5*	-1.8	1.2	0.0	0.1
